Measurements: ChEMBL document CHEMBL1125593, “Synthesis and biological evaluation of substituted benzenesulfonamides as novel potent membrane-bound phospholipase A2 inhibitors” (1991)

What was measured:
[1] = tested on: membrane-bound phospholipase A2 (Oryctolagus cuniculus); assay: Tested in vitro for inhibition of phospholipase A2 (PLA2) in rabbit heart membranes.
[2] = tested on: membrane-bound phospholipase A2 (Oryctolagus cuniculus); assay: Compound was tested for the percent inhibition of phospholipase A2 (PLA2) in rabbit heart membranes at a concentration of 100 uM.
[3] = tested on: Rattus norvegicus; assay: Compound was tested for the % inhibition rate of infarct size (myoglobin depleted area) on iv administration 15 min prior to the ligation at a dose of 1.0 mg/kg.; format: functional
[4] = tested on: Rattus norvegicus; assay: Compound was tested for the % inhibition rate of infarct size (myoglobin depleted area) on iv administration 15 min prior to the ligation at a dose of 0.1 mg/kg.; format: functional
[5] = tested on: Rattus norvegicus; assay: Compound was tested for the % inhibition rate of infarct size (myoglobin depleted area) on iv administration 15 min prior to the ligation at a dose of 0.3 mg/kg.; format: functional
[6] = tested on: Rattus norvegicus; assay: Compound was tested for the % inhibition rate of infarct size (myoglobin depleted area) on iv administration 15 min prior to the ligation at a dose of 10 mg/kg.; format: functional
[7] = tested on: Rattus norvegicus; assay: Compound was tested for the % inhibition rate of infarct size (myoglobin depleted area) on iv administration 15 min prior to the ligation at a dose of 1 mg/kg.; format: functional
[8] = tested on: Rattus norvegicus; assay: Compound was tested for the % inhibition rate of infarct size (myoglobin depleted area) on sc administration 15 min prior to the ligation at a dose of 75.0 mg/kg.; format: functional; conditions: route subcutaneous
Summary of the method: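 Sprague-Dawley rats (180–260 g) were anesthetized with diethyl ether and the left main coronary artery was ligated 1–2 mm from its origin for 3 h. Compound was given sc 15 min before ligation, and rats dying within 3 h were excluded. Infarct size was scored as the myoglobin-depleted area by immunohistochemistry and image analysis, with inhibition taken versus untreated animals, mean ± SEM.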

| Compound | IC30 [1] [nM] | other results |
| --- | --- | --- |
| NS(=O)(=O)c1ccc(NC(=O)/C=C/c2ccc(O)c(O)c2)cc1 | 25000 |  |
| CN(C(=O)/C=C/c1ccc(O)cc1)c1ccc(S(=O)(=O)NC2CCCCCC2)cc1 | 1240 |  |
| CN(C(=O)/C=C/c1ccc(O)c(O)c1)c1ccc(S(=O)(=O)NC2CCCCCC2)cc1 | 1750 |  |
| CN(C(=O)/C=C/c1ccc(C#N)cc1)c1ccc(S(=O)(=O)NC2CCCCCC2)cc1 | 200 |  |
| COC(=O)c1sccc1NC(=O)/C=C/c1ccc(O)c(O)c1 |  | inhibition [2]: 31.6% |
| CN(C(=O)/C=C/c1ccc(O)c(F)c1)c1ccc(S(=O)(=O)NC2CCCCCC2)cc1 | 5330 |  |
| CC(C)NS(=O)(=O)c1ccc(N(C)C(=O)/C=C/c2ccc(O)c(O)c2)cc1 | 30000 |  |
| COc1ccc(CCN(C)CCCC(C#N)(c2ccc(OC)c(OC)c2)C(C)C)cc1OC (stereo not drawn) |  | Inhibition rate [3]: 19.2%; Inhibition rate [4]: 0.7%; Inhibition rate [5]: 0.1% |
| CN(C(=O)/C=C/c1ccc([N+](=O)[O-])cc1)c1ccc(S(=O)(=O)NC2CCCCCC2)cc1 | 190 |  |
| CN(C(=O)/C=C/c1ccc(O)c(O)c1)c1ccc(S(=O)(=O)NC2CCCCC2)cc1 | 1450 |  |
| CN(C(=O)/C=C/c1ccc(O)c(O)c1)c1ccc(S(=O)(=O)NC2CCCC2)cc1 | 5430 |  |
| CN(C(=O)/C=C/c1ccc(O)c(O)c1)c1ccc(S(=O)(=O)NC2CCc3ccccc3C2)cc1 (stereo not drawn) | 5070 |  |
| CN(C(=O)/C=C/c1ccc(O)c(O)c1)c1ccc(S(N)(=O)=O)cc1 | 13300 |  |
| CCN(CC)CCCC(C)Nc1c2ccc(Cl)cc2nc2ccc(OC)cc12 (stereo not drawn) [QUINACRINE] |  | Inhibition rate [8]: 37.4% |

Second part, led by results:

| IC30 [1] [nM] | Compound | other results |
| --- | --- | --- |
| 9 | CN(C(=O)/C=C/c1ccc(S(C)(=O)=O)cc1)c1ccc(S(=O)(=O)NC2CCN(CCc3ccccc3)CC2)cc1 | Inhibition rate [3]: 22.5%; Inhibition rate [4]: 7%; Inhibition rate [5]: 18.7% |
| 65 | Cc1cccc(CCN(C)S(=O)(=O)c2ccc(N(C)C(=O)/C=C/c3ccc(S(C)(=O)=O)cc3)cc2)n1 |  |
| 6100 | CN(C(=O)/C=C/c1ccc(O)c(O)c1)c1ccc(S(=O)(=O)NC2CCc3ccccc32)cc1 (stereo not drawn) |  |
| 4640 | CN(C(=O)/C=C/c1ccc(O)c(O)c1)c1ccc(S(=O)(=O)NC2Cc3ccccc3C2)cc1 |  |
| 28 | CN(C(=O)/C=C/c1ccc(S(C)(=O)=O)cc1)c1ccc(S(=O)(=O)NC2CCN(Cc3ccccc3)CC2)cc1 | Inhibition rate [3]: 22.1%; Inhibition rate [4]: 1.6%; Inhibition rate [5]: 20.9% |
| 63 | CN(C(=O)/C=C/c1ccc(S(C)(=O)=O)cc1)c1ccc(S(=O)(=O)N2CCN(CCc3ccccc3)CC2)cc1 |  |
| 16 | CN(C(=O)/C=C/c1ccc(S(C)(=O)=O)cc1)c1ccc(S(=O)(=O)NC2CCCCCC2)cc1 |  |
| 66 | Cc1cccc(CCNS(=O)(=O)c2ccc(N(C)C(=O)/C=C/c3ccc(S(C)(=O)=O)cc3)cc2)n1 | Inhibition rate [6]: 21.9%; Inhibition rate [7]: 5.6% |
| 44000 | CNS(=O)(=O)c1ccc(N(C)C(=O)/C=C/c2ccc(O)c(O)c2)cc1 |  |
| 25 | CN(C(=O)/C=C/c1ccc(S(C)(=O)=O)cc1)c1ccc(S(=O)(=O)N2CCCN(CCc3ccccc3)CC2)cc1 |  |
| 49 | CN(C(=O)/C=C/c1ccc(S(C)(=O)=O)cc1)c1ccc(S(=O)(=O)NC2CCCCN(Cc3ccccn3)C2)cc1 (stereo not drawn) |  |
| 64 | CN(C(=O)/C=C/c1ccc(S(C)(=O)=O)cc1)c1ccc(S(=O)(=O)N2CCCN(Cc3ccccc3)CC2)cc1 |  |
| 220 | CN(C(=O)/C=C/c1ccc(S(C)(=O)=O)cc1)c1ccc(S(=O)(=O)N2CCN(Cc3ccccc3)CC2)cc1 |  |
| 1000 | CN1CCC(NS(=O)(=O)c2ccc(N(C)C(=O)/C=C/c3ccc(S(C)(=O)=O)cc3)cc2)CC1 |  |
| 450 | CN(C(=O)/C=C/c1ccc(-n2ccnc2)cc1)c1ccc(S(=O)(=O)NC2CCCCCC2)cc1 |  |
| 210 | CN(C(=O)/C=C/c1ccc(S(C)(=O)=O)cc1)c1ccc(S(=O)(=O)NCCc2ccccn2)cc1 |  |
| 51 | CC(C)CN1CCC(NS(=O)(=O)c2ccc(N(C)C(=O)/C=C/c3ccc(S(C)(=O)=O)cc3)cc2)CC1 |  |
| 260 | CN(C(=O)/C=C/c1ccc(S(C)(=O)=O)cc1)c1ccc(S(=O)(=O)NCc2ccccn2)cc1 |  |
| 25 | CN(C(=O)/C=C/c1ccc(S(C)(=O)=O)cc1)c1ccc(S(=O)(=O)NC2CCCCN(Cc3ccccc3)C2)cc1 (stereo not drawn) |  |
